Among the data in ChEMBL document CHEMBL4145587, “Peniisocoumarins A-J: Isocoumarins from Penicillium commune QQF-3, an Endophytic Fungus of the Mangrove Plant Kandelia candel” (J Nat Prod, 2018) are Activity, inhibition and IC50 values, retold here.

Each structure is given as a SMILES string. The source made the active and inactive calls. The calls are words filed in the database; no cut-off is given here.

One assay relates to HEK-293T. Briefly: Cytotoxicity against human HEK293T cells by MTT assay. The assay is classed as functional, cell-based. Put shortly:
(§1)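 MTT read-out in human cell lines A549, HepG2, HeLa, MCF-7 and HEK293T. Compounds were tested at 100 μM. Other details follow a prior report.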

Another assay deals with HepG2. The assay can be described thus: Cytotoxicity against human HepG2 cells by MTT assay. The assay is classed as functional, cell-based. Put shortly:
as §1
In general terms: Tetrazolium assays rely on reduction of a dye to a coloured formazan, in cell work by metabolically active cells.

In another assay the test system is Saccharomyces cerevisiae. The assay can be described thus: Inhibition of Saccharomyces cerevisiae alpha-glucosidase at 200 uM using p-nitrophenyl-glycoside as substrate incubated for 20 mins followed by substrate addition measured immediately relative to control. An outline of the steps: (§2)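 Yeast α-glucosidase from S. cerevisiae, from an enzyme stock of 2.0 units/mL, in 0.01 M potassium phosphate buffer at pH 7.0. Sample in DMSO was preincubated with enzyme for 20 min at 37 °C. p-Nitrophenyl glycoside (3 mg/mL stock) was then added and A410 read immediately at 37 °C. Inhibition % = (B−S)/B×100, with B as the DMSO blank. Screened at 200 μM; compounds above 45% inhibition went on to IC50. Triplicates.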

Assay [1] deals with T1, Phosphotyrosine protein phosphatase (Mycobacterium tuberculosis) (UniProt A0A045ISB3).
T1 sequence (whole entry): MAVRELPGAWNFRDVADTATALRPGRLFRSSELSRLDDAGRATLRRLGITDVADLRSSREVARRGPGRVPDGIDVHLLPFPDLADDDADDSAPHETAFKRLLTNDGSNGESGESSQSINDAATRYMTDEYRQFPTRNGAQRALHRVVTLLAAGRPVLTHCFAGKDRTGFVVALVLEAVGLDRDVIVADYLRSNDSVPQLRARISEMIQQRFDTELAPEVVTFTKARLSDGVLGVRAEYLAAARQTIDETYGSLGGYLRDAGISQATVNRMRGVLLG
The assay can be described thus: Inhibition of Mycobacterium tuberculosis H37Ra PTPB expressed in Escherichia coli BL21 (DE3) at 50 uM using p-nitrophenyl phosphate as substrate preincubated for 10 mins followed by substrate addition measured for 5 mins by spectrophotometric analysis. Put shortly: (§3)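 Triplicate wells; reaction buffer 50 mM Tris/100 mM NaCl, pH 7.0; p-nitrophenyl phosphate as substrate; oleanolic acid as positive control. Full details on enzyme overexpression, purification and assay are given in an earlier report.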

The next assay has as its system A549. Briefly: Cytotoxicity against human A549 cells by MTT assay. The assay is classed as functional, cell-based. An outline of the steps:
as §1

A further assay has as its system HeLa. Briefly: Cytotoxicity against human HeLa cells by MTT assay. The assay is classed as functional, cell-based. Put shortly:
as §1

The test system of the next assay is MCF7. The assay can be described thus: Cytotoxicity against human MCF7 cells by MTT assay. The assay is classed as functional, cell-based. An outline of the steps: as §1
Assay [2] in a line: Inhibition of Saccharomyces cerevisiae alpha-glucosidase using p-nitrophenyl-glycoside as substrate incubated for 20 mins followed by substrate addition measured immediately. An outline of the steps:
as §2

The target of assay [3] is T2, Phosphotyrosine protein phosphatase (Mycobacterium tuberculosis, UniProt A0A045ISB3).
T2 sequence (A0A045ISB3 whole entry): T1 sequence (whole entry)
The assay can be described thus: Inhibition of Mycobacterium tuberculosis H37Ra PTPB expressed in Escherichia coli BL21 (DE3) using p-nitrophenyl phosphate as substrate preincubated for 10 mins followed by substrate addition measured for 5 mins by spectrophotometric analysis. An outline of the steps: as §3

In general, inhibition refers to the relative decrease from the control value, in per cent. The term IC50 denotes the concentration needed to halve the response being measured.

Take `COC(=O)[C@@H]1[C@H](C(=O)OC)[C@@H](c2cc3cc(OC)cc(O)c3c(=O)o2)[C@H]1c1cc2cc(OC)cc(O)c2c(=O)o1`: the result in the assay on HEK-293T, in the assay on HepG2, with A549, with HeLa and with MCF7 was inactive. In addition, the inhibition in the assay with Saccharomyces cerevisiae was 18%. In addition, the inhibition entry in [1] is “inactive”.

For `COc1cc(O)c2c(=O)oc(C[C@@H](Cl)CO)cc2c1O`, the result in the assay on HEK-293T, in the assay on HepG2, in the assay on A549, in the assay on HeLa and in the assay on MCF7 was inactive. The inhibition in the assay with Saccharomyces cerevisiae came to 66%. For the same compound, in assay [2], it took 110 µM to reach half-maximal inhibition (IC50). Also, in assay [1], the inhibition result was “inactive”.

Turning to `COc1cc(O)c2c(=O)oc(C[C@@H](O)C(Cl)Cl)cc2c1`, the outcome in the assay with HEK-293T, with HepG2, in the assay on A549, in the assay on HeLa and with MCF7 was inactive. In addition, in the assay on Saccharomyces cerevisiae, the inhibition was 69%. The compound further showed an IC50 in assay [2] of 102 µM. Moreover, the inhibition result in [1] was “inactive”.

Take `COc1cc(O)c2c(=O)oc(C[C@@H]3O[C@@H]3C(C)=O)cc2c1`: the outcome with HEK-293T, with HepG2, in the assay on A549, in the assay with HeLa and in the assay on MCF7 was inactive. In the assay with Saccharomyces cerevisiae, the inhibition turned out to be 95%. Further, the IC50 in assay [2] came out at 38.1 µM. Further, the inhibition result in assay [1] was “inactive”.

For the compound `C[C@H]1O[C@H](O[C@H]2[C@H](O)[C@@H](O)[C@@H](O[C@H]3[C@H](O)[C@@H](O)C(O)O[C@@H]3CO)O[C@@H]2CO)[C@H](O)[C@@H](O)[C@@H]1N[C@H]1C=C(CO)[C@@H](O)[C@H](O)[C@H]1O` (stereo partly specified) [ACARBOSE], in the assay with Saccharomyces cerevisiae, the inhibition came to 19%. This compound also returned an IC50 in [2] of 478 µM.

The compound `CC1(C)CC[C@]2(C(=O)O)CC[C@]3(C)C(=CC[C@@H]4[C@@]5(C)CC[C@H](O)C(C)(C)[C@@H]5CC[C@]43C)[C@@H]2C1` [OLEANOLIC_ACID] yielded an IC50 in assay [3] of 22.1 µM.

For `COc1cc(O)c2c(=O)oc(C[C@@H](O)C(Cl)Cl)cc2c1O`, the outcome in the assay with HEK-293T, in the assay with HepG2, in the assay on A549, in the assay on HeLa and in the assay on MCF7 was inactive. In the assay with Saccharomyces cerevisiae, the inhibition worked out at 91%. Further, in assay [2], the midpoint of inhibition, the IC50, lay at 45.1 µM. Moreover, the inhibition result in assay [1] was “inactive”.

Regarding `COc1cc(O)c2c(=O)oc(C[C@@H](O)CO)cc2c1`, the result in the assay on HEK-293T, with HepG2, in the assay with A549, with HeLa and with MCF7 was inactive. In addition, the inhibition with Saccharomyces cerevisiae turned out to be 43%. Besides, in assay [1], the inhibition result was “inactive”.

Take `COc1cc(O)c2c(=O)oc(C[C@@H](O)CO)cc2c1O`: the result in the assay with HEK-293T, in the assay on HepG2, in the assay on A549, with HeLa and with MCF7 was inactive. Besides, in the assay with Saccharomyces cerevisiae, the inhibition stood at 83%. For the same compound, the IC50 in [2] is 78.1 µM. Moreover, the inhibition result in assay [1] was “inactive”.

Consider `COc1cc(O)c2c(=O)oc(C[C@H](C)O)cc2c1`, for which the outcome with HEK-293T, in the assay with HepG2, in the assay with A549, in the assay with HeLa and in the assay on MCF7 was inactive. In the assay with Saccharomyces cerevisiae, this compound registered an inhibition of 33%. In addition, the inhibition entry in assay [1] is “inactive”.

For the compound `COc1cc(O)c2c(=O)oc(C[C@@H](O)CCl)cc2c1`, the outcome with HEK-293T, in the assay with HepG2, in the assay on A549, in the assay with HeLa and in the assay with MCF7 was inactive. This compound yielded an inhibition in the assay on Saccharomyces cerevisiae of 41%. In addition, the inhibition entry in [1] is “inactive”.

On to `COc1cc(O)c2c(=O)oc(C[C@@H](O)CC(C)=O)cc2c1`, for which the result with HEK-293T, with HepG2, in the assay with A549, with HeLa and in the assay with MCF7 was inactive. The compound further showed an inhibition in the assay with Saccharomyces cerevisiae of 38%. For the same compound, the inhibition result in [1] was “inactive”.

Regarding `C[C@H](O)Cc1cc2c(O)c(O)cc(O)c2c(=O)o1`, the result in the assay on HEK-293T, with HepG2, in the assay on A549, in the assay on HeLa and with MCF7 was inactive. The inhibition with Saccharomyces cerevisiae was 91%. For the same compound, the results for the IC50 in [2] and in assay [3] were 40.5 µM and 20.7 µM, respectively.

Turning to `COC(=O)[C@@H]1[C@H](C(=O)OC)[C@H](c2cc3cc(OC)cc(O)c3c(=O)o2)[C@@H]1c1cc2cc(OC)cc(O)c2c(=O)o1`, the outcome with HEK-293T, with HepG2, in the assay on A549, with HeLa and in the assay on MCF7 was inactive. The compound also displayed an inhibition in the assay on Saccharomyces cerevisiae of 23%. Besides, the inhibition entry in assay [1] is “inactive”.

Consider `COc1cc(O)c2c(=O)oc(C[C@@H](Cl)CO)cc2c1`, for which the outcome in the assay with HEK-293T, with HepG2, with A549, in the assay on HeLa and in the assay with MCF7 was inactive. For the same compound, in the assay with Saccharomyces cerevisiae, the inhibition was 58%. For the same compound, 158 µM corresponded to half-maximal inhibition in [2] (IC50). Besides, the inhibition result in [1] was “inactive”.
